Experimental data published in paper PMC2874468 (Journal of the American Chemical Society, 2010).
Values joined by “and” are separate entries in the source; they are usually repeats but may differ in a detail not shown here. Equal values may be shown once.

Assays:
[1] = biological target: T1, A. aeolicus IspH (Aquifex aeolicus, UniProt O67625); test: IspH enzyme inhibition assay; format: biochemical
T1 sequence (O67625 1-289): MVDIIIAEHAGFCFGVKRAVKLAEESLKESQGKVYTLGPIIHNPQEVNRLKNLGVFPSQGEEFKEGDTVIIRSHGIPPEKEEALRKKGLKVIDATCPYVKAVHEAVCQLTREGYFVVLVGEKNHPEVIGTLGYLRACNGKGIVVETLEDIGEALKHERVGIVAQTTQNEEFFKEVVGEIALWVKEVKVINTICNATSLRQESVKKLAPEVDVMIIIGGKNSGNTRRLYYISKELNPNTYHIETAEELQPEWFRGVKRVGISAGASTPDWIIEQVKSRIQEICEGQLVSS
Summary of the method: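 Ni-NTA-purified recombinant enzyme expressed in E. coli BL-21(DE3). Cluster reconstituted anaerobically with DTT, elemental sulfur and FeCl3 until A410/A280 reached about 0.38. Run anaerobically at room temperature in pH 8.0 Tris·HCl/NaCl/5% glycerol with 0.4 mM dithionite, 2 mM methyl viologen and 72 nM enzyme, across varied HMBPP. Initial rates at 732 nm fitted to Michaelis-Menten.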

[2] = test system: IspH; settings: cited from earlier work
[3] = biological target: farnesyl diphosphate synthase; settings: read-out: Ki, farnesyl diphosphate synthase inhibition; previous work ref 22; cited from earlier work

| SMILES | activity in IspH inhibition (in words) [1] | other results |
| --- | --- | --- |
| C/C(=C\COP(=O)(O)OP(=O)(O)O)CO [HMBPP, E-4-hydroxy-3-methyl-but-2-enyl diphosphate] | – | Km ([1]; read-out: KM for HMBPP, reconstituted A. aeolicus IspH, Michaelis-Menten fit): 5 µM and 7 µM |
| O=P(O)(O)OP(=O)(O)O [PPi] | – | IspH inhibition (weak inhibitors) [2]: ~ 1 mM |
| N#CCOP(=O)(O)OP(=O)(O)O [compound 15, Cyanomethyl diphosphate] | far less active than their acetylenic counterparts | – |
| N#CCCOP(=O)(O)OP(=O)(O)O [compound 16, 2-Cyanoethyl diphosphate] | far less active than their acetylenic counterparts | – |
| Cc1ccc[n+](CC(O)(P(=O)([O-])O)P(=O)(O)O)c1 (stereo not shown) [compound 18] | – | Ki [3]: ~20 nM |
| O=P(O)(O)OP(=O)(O)OCc1ccc(Cl)nc1 [compound 29, (6-Chloropyridin-3-yl)-methyl-diphosphate] | lack of activity | – |
| C#CC(=O)O [propiolic acid] | poor activity | – |
